Assay results: the EternaBench riboswitch data

Tested on: MS2 coat protein
Assay: apparent Kd, MS2 coat protein; higher = weaker binding; RNA-MaP array; FMN 200 µM where present
Procedure, shortened: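 Stalled E. coli RNA polymerase transcribed each design on Illumina sequencing-chip clusters. The clusters were titrated with SNAP-549-labelled MS2 coat protein, starting at 0.7 or 1.5 nM and doubling up to 3 µM, first without ligand and then with constant ligand, in 100 mM Tris-HCl pH 7.5, 80 mM KCl, 4 mM MgCl2, BSA, DTT, yeast tRNA and Tween-20. Green signal was normalised to red-channel RNA signal and to the control-cluster median Fmax. The apparent Kd is the median of filtered binding-curve fits made for each cluster.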

[1] = designed as: OFF switch for flavin mononucleotide, no ligand
[2] = ligand present: flavin mononucleotide, designed as: OFF switch for flavin mononucleotide
[3] = designed as: ON switch for flavin mononucleotide, no ligand
[4] = ligand present: flavin mononucleotide, designed as: ON switch for flavin mononucleotide

Sequence | apparent Kd [1] [nM] | apparent Kd [2] [nM] | apparent Kd [3] [nM] | apparent Kd [4] [nM]
ACGCGAUGGGAGAAGGUACUUUAAAAUAUUUCCACAUGAGGAUCACCCAUGUAAGGAUAUCCCAUCGUUAAAUAUUAUACAGCA | 7.07 | 5.91 |  | 
ACGCUUUGGGAGAAGGUACUUUAAAAUAUUUCCACAUGAGGAUCACCCAUGUAAGGAUAUCCCAUCGUUAAAUAUUAUACAGCA | 8.91 | 6.88 |  | 
ACGGAGCUAGGAUAUACAUGAGGAUCACCCAUGUAUGAUGCGGCGCCCUUUUGCGCCUGUAGAAGGAGCACCGU | 15.9 | 16.5 |  | 
ACGUAAAUUCGAGGAUAUCGGUGAUAUAAUUUACGAGAAGGCGAUAAUUGUGAUAAACUUAUAGACAUGAGGAUCACCCAUGUA |  |  | 42.7 | 37.9
ACGUGUCGUGUAGGAUAUGACACAGGAAACUGGUCAGAAGGACAUGAGGAUCACCCAUGUAAAAUGUUCAAGAAUGACGUAUGC | 58.6 | 105 |  | 
ACGUUCAAAGGAUAUACAUGAGGAUCACCCAUGUCCGUCAUGCAAGCGACGGUUUGCUGUAGAAGGUUGAACGC | 22.4 | 114 |  | 
ACGUUUUAUGCAGGAUAUUGACUUAUAUUUAAACAAGAAGGGCAAUACAUGAGGAUCACCCAUGUUAUCAUGGUAUUUAAGUUC | 82.2 | 53.9 |  | 
ACUACGAUAGCGAUAUGAUCGAGAGAUCAUGUCGCUAAAUUUAGAAGGACAUGAGGAUCACCCAUGUAGGAUAUGGGUCGUAGA |  |  | 28 | 9.62
ACUAGGCGAGGAUAUACAUGCUUAACACAGCGAAAGCUGUGACAUGAGGAUCACCCAUGUAGAAGGCGCAAAUA | 54.1 | 365 |  | 
ACUAUACGAGGAUAUACUGACGGGCCUCAGGCAUACAUCAGACAUGAGGAUCACCCAUGUAGAAGGCGUAUACU | 104 | 40.6 |  | 
ACUCGAUUUUUGGGUAUACUAUAUGAGGAUAUCAUACAUCUAUACAUGAGGAUCACCCAUGUGACUGAGAAGGCAUAUAUAAUA |  |  | 18.8 | 9.15
ACUGGUCGAGGAUAUACAAUCGUGCUUCGGCACGUAAGAUCACAUGAGGAUCACCCAUGUAGAAGGCGACCAGU | 60.3 | 743 |  | 
ACUGGUCGAGGAUAUACAUGAGGAUCACCCAUGUGAUUAGCAGUCCUCGGACUGCAAUGUAGAAGGCGACCAGU | 370 | 842 |  | 
ACUGGUCGAGGAUAUGCAAUCGUGCUUCGGCACGUAAGGUCACAUGAGGAUCACCCAUGUAGAAGGCGACCAGU | 17.2 | 36.4 |  | 
ACUGUUUGAUUCCUCUUUUACAUGAGGAUCACCCAUGUUAUCGAGGAUAUGCAUUAGAGUGUUUAGCAGAAGGCGAUGUAAUUG | 6.51 | 20.8 |  | 
ACUUAGUACAAUUUAGAUCUACAUGAGGAUCACCCAUGUACUGAGGAUAUCAGCUCGAAUAGAGCUGAGAAGGCAGAAGUACUU |  |  | 245 | 53.5
ACUUCACAUGAGGAUCACCCAUGUCAGGAUAUCCAGCACUAGCAGGCUCGCUCUUGAAGGAGAAGGGACGGGUA | 46.1 | 54.6 |  | 
ACUUCACAUGAGGAUCACCCAUGUCAGGCCGGACUAGGAUAUUAUCAUGCAGCGUAACAGUGAGAAGGAGUUGGAU |  |  | 91.2 | 89.3
AGAAAACAGGAGAAGGGCCCACGUGAACCUCCAUAUCUGCGAAACAUGAGGAUCACCCAUGUGAGGCAGGAUAUCCAAUUACUU | 9.32 | 38.7 |  | 

Sequence | apparent Kd [1] [nM] | apparent Kd [2] [nM] | apparent Kd [3] [nM] | apparent Kd [4] [nM]
AGAAACUACGAGAAGGACAAAACCGGUGCCGCAAACAUGAGGAUCACCCAUGUAGGAUAUCGUAGUUUCAGGAUCGUGAGAUCA | 9.2 | 31.2 |  | 
AGAAACUACGAGAAGGACAUGAGGAUCACCCAUGUUUCCACUUAGUGGCAUGUAGGAUAUCGUAGUUUCAGGAUCGUGAGAUCA | 5.58 | 16.6 |  | 
AGAAACUACGAGAAGGACAUGUGGUCCUUCAAUUACAUGAGGAUCACCCAUGUAGGAUAUCGUAGUUUCAGGAUCGUGAGAUCA | 12.7 | 3.81 |  | 
AGAAACUACGAGAAGGACAUGUGGUCCUUCAGUUACAUGAGGAUCACCCAUGUAGGAUAUCGUAGUUUCAGGAUCGUGAGAUCG | 40.4 | 20.4 |  | 
AGAAAGUCAGGAUAUCGAAGGUAGUGGAGAGGAGUGUGGUACGAGAAGGGACAUGAGGAUCACCCAUGUAGGAG | 34.1 | 31.4 |  | 
AGAACGUCAGGAUAUCCAACAACAAGUAAAUAGAGAAGAAGGGAGAAGGGACAUGAGGAUCACCCAUGUAAGAA | 51.4 | 45.9 |  | 
AGAAGGCUACAGAAGGGACACACACGGUGGGAGUCAGGAUAUGUAGUGAAAACGUUACAUGAGGAUCACCCAUGUAGACCUUCC |  |  | 141 | 18.4
AGAAUUGGUAGAUAAAAGGUCACACAGGAUAUACUCCCAACAUGAGGAUCACCCAUGUACUGGCGGUAGAAGGGUGGGAUCCUC |  |  | 33.6 | 8.52
AGAGAAUAGGUAGGAUAUCUUAAUAGAAAGAAUAGAGAAGGACCACAUGAGGAUCACCCAUGUGAUGUCUUGAGACUACAUGGU | 16.4 | 19.4 |  | 
AGAGACCUCACAGGAUAUGCUGGACUUUGUCCAGCAGAAGGGUGAAAACAUGAGGAUCACCCAUGUAUGGUCUCCAAAUUUAAC |  |  | 187 | 12.7
AGAGCCUCGUGAGGAUAUACAUGAGGAUCACCCAUGUAAAUGGAAUAACGGAGGAAACUCCGAAUGUAGAAGGCACGAGGCUCA | 79.9 | 966 |  | 
AGAGUGUGAGGAUAUAUGGUAAAAGUGAAGAGAGAGGAGGAGUAGAAGGUACAUGAGGAUCACCCAUGUUUGGA | 42.8 | 36.7 |  | 
AGAUCAACCACAGGAUAUGGCUAGCAUAGCUAGCCAGAAGGGUGGUCGUAUCCAUGUAAAUACAUGAGGAUCACCCAUGUAUCC |  |  | 220 | 119
AGAUGACAAAGUCAUCUCUGACGGACAUGAGGAUCACCCAUGUAGGAUAUGCUACUCAAAGAGUAGCAGAAGGACAUGUGUCUU | 33.5 | 173 |  | 
AGAUGACAUGUAGGAUAUCGAGGCCUGAGGCCUCGAGAAGGACAUGAGGAUCACCCAUGUUUGCCGAGCAUGGAAUCCCGCACU | 29.1 | 205 |  | 
AGAUGUACCUAGGAUAUCCGUCUUAUUGGACUAGGAGAAGGAGGUACAUGAGGAUCACCCAUGUAUGACUCCUG | 11.5 | 14 |  | 
AGAUUUCAUGAGGAUAUCGUAUUAGAUUUAUUGCGAGAAGGCAUGACAUGAGGAUCACCCAUGUAGUGUUGGUU | 49.3 | 96.6 |  | 
AGCAACAUGAGGAUCACCCAUGUUGGUUCGAAAACGGACUCACAGGAUAUGCGGCGUAAUCGCUCGCAGAAGGGUGCGUCCUCA |  |  | 14.1 | 25.6
AGCACGAAAGUGCAACGAUGUACGAGAAGGACAUGAGGAUCACCCAUGUAGCAGUAACUGCAAAUGUAGGAUAUCGUACAUCGA | 6.54 | 14.7 |  | 

Sequence | apparent Kd [1] [nM] | apparent Kd [2] [nM] | apparent Kd [3] [nM] | apparent Kd [4] [nM]
AGCAGACGAGGAUAUAGAUGGAAUGACAUGAGGAUCACCCAUGUGAUCGAUCUAUUUGAUUUAGAAGGUGUCUGCU | 12.5 | 15.1 |  | 
AGCAUCUGAGGAUAUACUGGGUAUGGAAGGCGAAGGGCCAGACAUGAGGAUCACCCAUGUAGAAGGCAGUUUGC | 79.3 | 32.9 |  | 
AGCAUGUAAGGAUAUGUAACGCGGCGUUCAUUCGUCGUCCCACAGAAGGUACAUGAGGAUCACCCAUGUGCUCC | 42 | 77.7 |  | 
AGCCGAAGCGCAGGAUAUACAUGUAUACAUGAGGAUCACCCAUGUAGCAACACGUGGUAGUGAUUGUAGAAGGGUGCUCGGCGC |  |  | 32.8 | 30
AGCUACGUUUCGUAGCAGUGUCAUCGAGAAGGCCCUGACAUGAGGAUCACCCAUGUUGUUACAUGGGAGGAUAUCGAUGAUACA |  |  | 12.6 | 4.9
AGCUACGUUUCGUAGCAGUGUCAUCGAGAAGGCCUCAUUACAUGAGGAUCACCCAUGUAAGCAUGGGAGGAUAUCGAUGAUACA |  |  | 36.5 | 15.6
AGCUGGAGAGGAUAUACGUAGGUAAAAAAAGUCUGAUAACUACAUGAGGAUCACCCAUGUAGAAGGCUCUGGCA | 16 | 43.8 |  | 
AGCUGGUGACAGCAUCCAUCAAAACAUGAGGAUCACCCAUGUAGAAGGCUGUACGGUUACCGUACAGAGGAUAUACAAUGAUGG | 7.61 | 9.36 |  | 
AGCUGGUGACAGCAUCCAUCUUAACAUGAGGAUCACCCAUGUAGAAGGCUGUACGGUUACCGUACAGAGGAUAUACAUAGAUGG | 7.95 |  |  | 
AGCUGUGGCCGAGGAUAUACAUCCUUUAUAAAACCGAAAUAUAAUCGGACAUGAGGAUCACCCAUGUAGAAGGCGGUCUCAGCA | 51.4 | 702 |  | 
AGCUGUGGCCGAGGAUAUCACGAACCAUGGAAAACCAUGGAAAUUCUACAUGAGGAUCACCCAUGUGAGAAGGCGGUCUCAGCA | 18.1 | 17.2 |  | 
AGGAACAUGAGGAUCACCCAUGUUAGAGACCUCAUGCGAUGUAGAAGGAUAAUCCGAGAAGAGGUAUAGGAUAUACAUGAGAAA | 208 | 171 |  | 
AGGAAGUUAGGAUAUGCUGCUCGUCACUUGCGUGAUGAGUAGCAGAAGGGACAUGAGGAUCACCCAUGUAAAAA | 44.2 | 22.7 |  | 
AGGACGGGUAAGAAGGCGUUCUCACAUGAGGAUCACCCAUGUCGAAGGAUGAGGAUAUUGGCCGAGGGUGGCGUUUUGUGACGA |  |  | 30.9 | 9.35
AGGAGGUCAGGAUAUGCAUGGCGGGACUUGCGUCGUGGCGUGCAGAAGGGACAUGAGGAUCACCCAUGUGGAGG | 125 | 181 |  | 
AGGAGGUCAGGAUAUGCUGCUCGUCACUUGCGUGAUGAGUAGCAGAAGGGACAUGAGGAUCACCCAUGUAAAUA | 48.7 | 86.7 |  | 
AGGAGGUUAGGAUAUGCUGCUCGUCACUUGCGUGAUGAGUAGCAGAAGGGACAUGAGGAUCACCCAUGUAAAGA | 43.1 | 27.7 |  | 
AGGCAGCAAGGAUAUACAUAAUUCCUACAAGUCAGCAUAGGACAUGAGGAUCACCCAUGUAGAAGGUGCAAAGA | 24.1 | 46.3 |  | 
